Assay outcomes as filed in PubChem BioAssay.
Sampled rows, rich in hits. Any-hit rate of the full collection: about 1.9%.
Efflux pump inh = blocks antifungal efflux pumps in multiplex yeast assay; actives 0.44% (n = 330,000); inhibition, % at 10 µM; S. cerevisiae Candida pump triplex, Nile Red efflux;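 active = plate passing quality check with inhibition over a set limit, or well fluorescence over plate mean plus 4 SD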;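 also: Nile Red retained in pooled yeast measured as flow cytometry median fluorescence; 0% = buffer negative control and 100% = Enniatin B positive control; higher means more Nile Red kept so more efflux inhibition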
ARFGAP1 inhibitor = inhibitors of rat ARFGAP1. Q62848. Arfgap1-stimulated ARF1 GTP hydrolysis, GDP FP detection. inhibition, % at 16.5 µM. actives 0.26% (n = 360,000). AID 651572;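 active = inhibition above a per-plate limit, mean inhibition of low control wells plus 3 SD, cut at about 25% in these data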;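 also: 0% = DMSO wells with enzyme and 100% = wells lacking Arfgap1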
Target sequence (Q62848 1-136 limits assumed): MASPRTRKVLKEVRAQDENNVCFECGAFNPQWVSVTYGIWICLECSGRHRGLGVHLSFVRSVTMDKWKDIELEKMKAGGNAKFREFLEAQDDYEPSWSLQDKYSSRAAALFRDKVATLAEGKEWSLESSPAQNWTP
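Material – truncated rat Arfgap1 GAP domain · Buffer or medium – HEPES-based buffer, pH 7.5 · Reagent – human ARF1(Δ1-17)-GTP substrate · Dosing – 16.5 µM single point, 1.26% DMSO · Schedule – GTP hydrolysis reaction 2 h at 25 °C · Technique – GDP detection by fluorescence polarization · Benchmarks – No-Arfgap1 wells (100%) versus DMSO full-reaction wells (0%) · Repeats – single replicate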
FGF22 binding = binders of recombinant human FGF22 by thermal shift; Q9HCT0; actives 1.5% (n = 340,000); activity (Tm shift, normalised), % at 9.99 µM; AID 651658; SYPRO orange fluorescence; percent of sucrose octasulfate shift, DMSO zero;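 active = mean Tm shift, scaled 0 neutral to 100 positive control, at about 1.3% or above, every replicate too, limit read from the data; inconclusive = no clear call, values can overlap the other calls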
ASAP1 inh = blocks human ASAP1-stimulated Arf1 GTP hydrolysis. GDP FP detection. inhibition, % at 16.5 µM. Q9ULH1. actives 0.19% (n = 360,000); in the data active = inhibition above about 25%;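 also: 0% = vehicle with enzyme and substrate and 100% = no enzyme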
Target sequence (Q9ULH1 325-724 limits assumed): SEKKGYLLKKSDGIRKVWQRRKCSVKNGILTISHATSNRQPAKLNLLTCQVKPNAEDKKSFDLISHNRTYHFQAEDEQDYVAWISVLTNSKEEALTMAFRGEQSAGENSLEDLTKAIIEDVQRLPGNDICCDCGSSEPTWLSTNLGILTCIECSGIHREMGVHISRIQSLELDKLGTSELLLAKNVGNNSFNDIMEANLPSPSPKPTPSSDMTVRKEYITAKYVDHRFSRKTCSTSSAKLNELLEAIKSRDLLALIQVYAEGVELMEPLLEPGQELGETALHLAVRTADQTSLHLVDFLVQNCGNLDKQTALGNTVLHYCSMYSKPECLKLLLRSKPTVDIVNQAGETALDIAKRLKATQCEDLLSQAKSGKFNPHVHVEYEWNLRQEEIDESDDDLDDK
Rtt109 Vps75 = inhibitors of Candida albicans Rtt109/Vps75 histone acetyltransferase; inhibition, % at 34.9 µM; AID 540336; actives 0.16% (n = 330,000); purified Rtt109/Vps75, ThioGlo CoA-SH fluorescence, 4 h;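 active = inhibition of at least 50% in every replicate; inconclusive = best replicate reaches 50% inhibition but some replicates fall short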
* = called active by the depositor; ? = inconclusive; nt = no result given; ! = a repeat was not active.

SMILES	Efflux pump inh	ARFGAP1 inhibitor	FGF22 binding	ASAP1 inh	Rtt109 Vps75
CCC(CC)NCc1c[nH]c2ccccc12	0	-5	43*	-9	-7
O=C1CCN(C(=O)Cc2ccccc2[N+](=O)[O-])CC1	1	4	44*	-3	-21
CSc1ccc(C(=O)C2CCCN(Cc3cnc(SC)nc3)C2)cc1 (stereo unspecified)	0	-4	44*	4	nt
CC(=O)C1C(N2CC2)CC2C3CC=C4CC(O)CCC4(C)C3CCC21C (stereo unspecified)	nt	-7	44*	3	-8
CC(C)COC(=O)c1ccccc1C(=O)OCC(C)C	0	3	0	20	6
CCOC(=O)c1c(NC(=O)c2c(N)n(CCCOC)c3nc4ccccc4nc23)sc2c1CCCC2	0	2	0	-3	2
C[CH2][Hg][S]c1ccccc1C(=O)O	3.0*	6	-1	-2	11
COC(=O)c1nc(-c2ccc3c(n2)C(=O)C(N)=C(OC)C3=O)c(N)c(-c2ccc(OC)c(OC)c2O)c1C	0	0	0	31*	1
COCCNC(=O)N1[C@H]2CC[C@@H]1C(C(=O)OC)=C(c1cccc(C#N)c1)C2	0	4	0	-7	7
COc1cc2c(C(=O)O)c(C)n(C)c2cc1Br	0	4	43*	-9	2
Cc1ccsc1C(=O)C1CCCN(Cc2cnc(N3CCCC3)s2)C1 (stereo unspecified)	0	10	44*	-14	2
COc1ccc2c(c1)C(c1ccc(N(CCCl)CCCl)cc1)=NCC2	nt	2	0	11	7
O=C(NN=Cc1ccc(N(CCCl)CCCl)cc1)C(=O)c1c[nH]c2ccccc12	nt	-8	0	9	-9
Cc1c(NC(NC(=O)CF)C(Cl)(Cl)Cl)c(=O)n(-c2ccccc2)n1C (stereo unspecified)	0	-10	43*	-4	2
COc1ccc(N2C(=O)C(=O)N(c3ccc(OC)cc3)P2(=O)N(CCCl)CCCl)cc1	nt	5	43*	-9	2
FC(F)(F)c1cccc(NC2=NCCS2)c1	nt	-6	44*	11	nt
Nc1ccccc1C(=O)OCCc1ccccc1	0	0	0	4	4
Cc1nn(Cc2ccccc2)c(C)c1C(=O)OCC(=O)Nc1cc(S(C)(=O)=O)ccc1Cl	0	-14	43*	3	-11
O=C(COc1ccc(Cl)cc1)NC1CN2CCC1CC2 (stereo unspecified)	0	4	nt	-9	-4
C[C@@H]1CN([C@H](C)CO)C(=O)CCCn2nncc2CO[C@H]1CN(C)C(=O)Oc1ccc2ccccc2c1	nt	1	43*!	-1	nt
OC1/C(=C/c2ccc(F)cc2)N2CCC1CC2 (stereo unspecified)	0	7	43*	-1	8
O=C(c1cccc(N2CCCC2=O)c1)N1CCC2(CC1)OCCO2	0	7	nt	-1	-2
CCC(C)NC(=O)CCC(=O)OC1O[C@H]2OC3(C)CC[C@H]4[C@H](C)CCC(C1C)C24OO3 (stereo partly specified)	0	-4	0	-7	-3
O=P(O)(O)CN1CCNCCN(CP(=O)(O)O)CCNCC1	nt	0	43*	-15	3
COc1ccc(-n2c(-c3ccccc3[N+](=O)[O-])nc3ccccc3c2=O)cc1	0	5	0	7	-4
SMILES	Efflux pump inh	ARFGAP1 inhibitor	FGF22 binding	ASAP1 inh	Rtt109 Vps75
CC(C)(C)n1nnnc1C(c1cccs1)N1CCC2(CC1)C(=O)NCN2c1ccccc1 (stereo unspecified)	nt	6	0	3	nt
Cc1ccc(-n2c(O)c(C=Nc3ccc(S(N)(=O)=O)cc3)c(=O)[nH]c2=O)cc1	0	1	43*	-12	-13
Cn1ccnc1P(=S)(c1nccn1C)N1CCOCC1	0	7	nt	4	0
Cn1cc(C(=O)NP(=O)(N2CCOCC2)N2CCOCC2)c2ccccc21	0	-11	44*	10	-7
CN(C)c1ccc(C(=O)N/N=C/C23CC[C@@H](O)CC2(O)CC[C@@H]2[C@@H]3CCC3(C)C(C4=CC(=O)OC4)CCC23O)cc1 (stereo partly specified)	0	10	41	-5	16
S=C(NCCc1ccccc1)N1Cc2cc(Br)ccc2-n2nncc2C1	nt	1	0	1	nt
Cc1ccc(C(O)(C(=O)NNC(=O)CN2CCN(C)CC2)c2ccc(C)cc2)cc1	0	0	44*	4	30
CSc1ncc(CN2CCCC(C(=O)c3sccc3C)C2)cn1 (stereo unspecified)	0	8	0	-5	-1
CSc1ncc(CN2CCCC(C(=O)c3ccccc3SC)C2)cn1 (stereo unspecified)	0	-2	0	1	-5
Cc1ccc2c(c1)cc1c(=O)n(CC(=O)N3CCC4(CC3)OCCO4)nc(C)n12	0	-14	0	7	0
O=C(NC1CCCCC1)Oc1cc2oc(=O)sc2cc1Cl	0	9	0	0	89*
Cn1cccc1/C=C1\C(=O)NC(=O)N(Cc2ccccc2Cl)C1=O	nt	-15	44*	-1	4
Fc1ccc(CCNCc2ccc(Br)cc2)cc1	0	1	44*	-4	2
COc1cc2c(C(=O)N3CCN(C)CC3)c(C)n(C)c2cc1Br	0	-11	nt	-6	1
Cc1ccc(/C=C2\C(=O)NC(=O)N(CC3CCCO3)C2=O)s1 (stereo unspecified)	0	-3	-1	6	?
CCc1ccc(N2C(=O)NC(=O)/C(=C/c3cccn3CCOc3ccc(C(C)CC)cc3)C2=O)cc1 (stereo unspecified)	0	4	43*	-8	-6
CC(=NCC1CCCO1)c1c(O)n(Cc2ccccc2)c(=O)[nH]c1=O (stereo unspecified)	0	12	nt	3	-4
Cc1ccc2nc(C)n(-c3ccc(F)cc3)c(=O)c2c1	0	-4	nt	-13	4
Clc1cccc(Cl)c1C1N2CCCN12 (stereo unspecified)	0	-5	nt	25	-3
Clc1ccc(COC(Cn2ccnc2)c2ccc(Cl)cc2Cl)c(Cl)c1 (stereo unspecified)	0	1	0	-4	74*!
N#Cc1c(N2CCNCC2)nc(-c2ccco2)c2c1CCCC2	0	10	1.9*	-7	-2
CCN(CC)c1ccc(/C=C2\C(=O)NC(=O)N(CC3CCCO3)C2=O)cc1 (stereo unspecified)	0	-1	43*	1	11
O=C(NN=Cc1ccc(N(CCCl)CCCl)cc1)c1cc(=O)[nH]c(=O)[nH]1	nt	14	44*	-5	-4
CCC(C)n1c(O)c(C=NC(C)c2ccccc2)c(=O)[nH]c1=S (stereo unspecified)	0	6	0	-12	-8
C=Cn1ccnc1P(O)(=S)c1nc(C)c(CCOC(C)=O)s1 (stereo unspecified)	0	-6	0	-4	4
CCOC(=O)c1cccc(C2=C(CNC(=O)c3cccnc3)[C@H]3CC[C@@H](C2)N3Cc2ccccc2)c1	nt	-17	0	4	nt
